Assay results reported in ChEMBL document CHEMBL4706573, “Synthesis and evaluation of thiophene based small molecules as potent inhibitors of Mycobacterium tuberculosis” (Eur J Med Chem, 2020).
pIC50: −log10 of the molar value. Values after ≈ are worked out from the molar mass of the structure shown. Active and inactive are the calls of the source. The calls are words filed in the database; no cut-off is given here.

Tests used:
THP-1 = test: Cytotoxicity against human THP-1 cells assessed as reduction in cell viability measured after 96 hrs by WST1 assay; assay type: cell-based; conditions: thp-1, 96 h
In short: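 THP-1 cells seeded at 20,000/well with 20 ng/ml PMA for 48 h. Cells then washed and rested 24 h in RPMI with 10% FBS. Drug dilutions in RPMI complete medium added in triplicate for 96 h. Viability read by WST-1 reagent after a 30 min incubation.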

[1] = tested on: Mycobacterium tuberculosis; test: Antimycobacterial activity against Mycobacterium tuberculosis H37Rv after 10 to 14 days; assay type: functional; conditions: time 10-14 day
In short: (§1)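 MIC99 determined in whole cells, tested in triplicate with INH as the positive control. Strains were wild-type, pMV306, pMV306-pks13 and INH-resistant mc2 497. Susceptibility was scored relative to the parental strain: S where the MIC99 was at most 2x the parental MIC99.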

[2] = tested on: Mycobacterium tuberculosis; test: Antimycobacterial activity against Mycobacterium tuberculosis expressing pMV306-pks13 after 10 to 14 days; assay type: functional, organism-based; conditions: time 10-14 day; in short: as §1
[3] = tested on: Mycobacterium tuberculosis; test: Antimycobacterial activity against Mycobacterium tuberculosis expressing pMV306 after 10 to 14 days; assay type: functional, organism-based; conditions: time 10-14 day; in short: as §1
[4] = tested on: Mycobacterium tuberculosis; test: Antimycobacterial activity against Mycobacterium tuberculosis H37Rv assessed as FICI in presence of isoniazid by checkerboard assay; assay type: functional
In short: (§2)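 Two-drug checkerboard: lead compound serially diluted twofold along one axis, cross-diluted twofold with a TB drug (RIF, INH, LEVO, BDQ or PA-824) to form combinations. FICI calculated for each combination.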

[5] = tested on: Mycobacterium tuberculosis; test: Antimycobacterial activity against Mycobacterium tuberculosis H37Rv assessed as FICI in presence of bedaquiline by checkerboard assay; assay type: functional; in short: as §2
[6] = tested on: Mycobacterium tuberculosis; test: Antimycobacterial activity against Mycobacterium tuberculosis H37Rv assessed as FICI in presence of pretomanid by checkerboard assay; assay type: functional; in short: as §2
[7] = tested on: Mycobacterium tuberculosis; test: Antimycobacterial activity against Mycobacterium tuberculosis H37Rv assessed as FICI in presence of rifampicin by checkerboard assay; assay type: functional; in short: as §2
[8] = tested on: Mycobacterium tuberculosis; test: Antimycobacterial activity against Mycobacterium tuberculosis infected in human THP-1 cells assessed as reduction in intracellular bacterial growth at 10 times MIC99 incubated for 4 days followed by 10-fold serial dilution and measured after 3 to 4 weeks relative to control; assay type: functional; conditions: time 32 day
In short: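 THP-1 cells infected and then washed twice with 1x PBS. Infected macrophages overlaid with RPMI containing drug for 4 days. Lysed on day 0 and day 4 with 1x PBST (0.1% Triton X-100). Tenfold serial dilutions plated on MB 7H11 agar, incubated at 37 °C for 3-4 weeks, then CFU counted. INH used as control.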

[9] = tested on: Mycobacterium tuberculosis; test: Antimycobacterial activity against early-logarithmic cultures of Mycobacterium tuberculosis H37Rv assessed as reduction in bacterial load at 10 times MIC99 incubated for 7 days followed by 10-fold serial dilution and measured after 2 to 4 weeks; assay type: functional; conditions: time 2-5 weeks
In short: (§3)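 Early-logarithmic culture (OD600nm ~0.2) exposed to 10x MIC99 for 7 days. Bacteria then counted as CFU and compared with untreated samples. INH used as control.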

[10] = tested on: Mycobacterium tuberculosis; test: Ratio of MIC99 for antimycobacterial activity against Mycobacterium tuberculosis H37Rv to MIC99 for antimycobacterial activity against Mycobacterium tuberculosis H37Rv in presence of bedaquiline; assay type: functional; in short: as §2
[11] = tested on: Mycobacterium tuberculosis; test: Antimycobacterial activity against Mycobacterium tuberculosis H37Rv assessed as FICI in presence of levofloxacin by checkerboard assay; assay type: functional; in short: as §2
[12] = tested on: Mycobacterium tuberculosis; test: Antimycobacterial activity against early-logarithmic cultures of Mycobacterium tuberculosis H37Rv assessed as bacterial killing at 10 times MIC99 incubated for 7 days followed by 10-fold serial dilution and measured after 2 to 4 weeks; assay type: functional; conditions: time 2-5 weeks; in short: as §3
[13] = Inhibition of N-terminal His-tagged Mycobacterium tuberculosis PtpB expressed in Escherichia coli BL21 (DE3)-CodonPlus cells using DiFMUP as substrate measured after 45 mins by spectrofluorimetric method
[14] = tested on: Mycobacterium tuberculosis; test: Antimycobacterial activity against Mycobacterium tuberculosis H37Rv; assay type: functional
[15] = tested on: Mycobacterium tuberculosis; test: Antimycobacterial activity against Mycobacterium tuberculosis H37Ra measured up to 7 days; assay type: functional; conditions: 168 h, time day <=7

SMILES | Activity (THP-1) [µM] | MIC99 [1] [µM] | further results
COC(=O)c1cc(-c2cc3ccccc3s2)sc1NC(=O)CCl | > 50 | 0.78 (≈ 0.285 µg/mL) | Activity [2]: Active; Activity [3]: Active
CCOC(=O)c1cc(-c2ccccc2)sc1N | > 50 | > 10 | –
COC(=O)c1cc(-c2ccccc2)sc1NC(=O)CCl | > 50 | 0.19 (≈ 0.0589 µg/mL) | fractional inhibitory concentration index (FICI) [4]: 0.562; fractional inhibitory concentration index (FICI) [5]: 0.25; fractional inhibitory concentration index (FICI) [6]: 0.625; fractional inhibitory concentration index (FICI) [7]: 0.625; fold change (FC) [8]: 5; FC [9]: 10; Activity [2]: Active; Ratio [10]: 8; Activity [3]: Active; fractional inhibitory concentration index (FICI) [11]: 0.562
CCOC(=O)c1cc(-c2ccccc2)sc1NC(=O)N(CC)CC | > 50 | 3.12 (≈ 1.08 µg/mL) | –
COC(=O)c1cc(-c2ccc(F)cc2)sc1NC(=O)CCl | > 50 | 0.78 (≈ 0.256 µg/mL) | Activity [2]: Active; Activity [3]: Active
CCOC(=O)c1cc(-c2ccccc2)sc1NC(=O)c1ccc(C#N)cc1 | > 50 | > 10 | –
CCOC(=O)c1cc(-c2ccccc2)sc1NC(=O)c1ccc(C)cc1 | > 50 | > 10 | –
COC(=O)c1cc(-c2cc(F)cc(F)c2)sc1NC(=O)CCl | > 50 | 0.78 (≈ 0.27 µg/mL) | Activity [2]: Active; Activity [3]: Active
NNC(=O)c1ccncc1 [ISONIAZID] | > 50 | 0.19 (≈ 0.0261 µg/mL) | fold change (FC) [8]: 200; Activity [2]: Active; Activity [3]: Active; Activity [12]: >4 log10CFU
CCOC(=O)c1cc(-c2ccccc2)sc1NC(=O)N(C)C | > 50 | > 10 | –
CCOC(=O)c1cc(-c2ccccc2)sc1NC(=O)NCc1ccccc1 | > 50 | > 10 | –
COC(=O)c1cc(-c2ccc(F)cc2)sc1NC(=O)N1CCCCC1 | > 50 | > 10 | –
CO[C@H]1/C=C/O[C@@]2(C)Oc3c(C)c(O)c4c(O)c(c(/C=N/N5CCN(C)CC5)c(O)c4c3C2=O)NC(=O)/C(C)=C\C=C\[C@H](C)[C@H](O)[C@@H](C)[C@@H](O)[C@@H](C)[C@H](OC(C)=O)[C@@H]1C [RIFAMPIN] | – | 0.007 (≈ 0.00576 µg/mL) | –
COC(=O)c1cc(-c2ccc(F)cc2)sc1NC(=O)N1CCCC1 | > 50 | > 10 | –
COC(=O)c1cc(-c2ccc(F)cc2)sc1NC(=O)NC1CC1 | > 50 | > 10 | –
O=C(O)C(=O)N(Cc1cccc(Cl)c1)Cc1ccc(S(=O)(=O)NCCC(c2ccccc2)c2ccccc2)s1 | – | – | pIC50 [13]: 6.40
CCOC(=O)c1cc(-c2ccccc2)sc1NC(=O)NC(C)C | > 50 | 1.56 (≈ 0.519 µg/mL) | –
COC(=O)c1cc(-c2cccc(F)c2)sc1NC(=O)CCl | > 50 | 0.19 (≈ 0.0623 µg/mL) | Activity [2]: Active; Activity [3]: Active
COC(=O)c1ccsc1NC(=O)CCl | > 50 | 0.19 (≈ 0.0444 µg/mL) | fractional inhibitory concentration index (FICI) [4]: 0.75; fractional inhibitory concentration index (FICI) [5]: 0.5; fractional inhibitory concentration index (FICI) [6]: 1; fractional inhibitory concentration index (FICI) [7]: 0.75; fold change (FC) [8]: 2.5; FC [9]: 10; Activity [2]: Active; Ratio [10]: 4; Activity [3]: Active; fractional inhibitory concentration index (FICI) [11]: 0.562
COC(=O)c1cc(-c2ccc(C(F)(F)F)cc2)sc1NC(=O)CCl | > 50 | 0.39 (≈ 0.147 µg/mL) | Activity [2]: Active; Activity [3]: Active

SMILES | Activity (THP-1) [µM] | MIC99 [1] [µM] | further results
CCOC(=O)c1cc(-c2ccccc2)sc1NC(=O)Nc1ccccc1 | > 50 | > 10 | –
CCOC(=O)c1cc(-c2ccccc2)sc1NC(=O)N1CCCC1 | > 50 | > 10 | –
CCOC(=O)c1cc(-c2ccccc2)sc1NC(=O)N1CCN(C)CC1 | > 50 | > 10 | –
CCOC(=O)c1cc(-c2ccccc2)sc1NC(C)=O | > 50 | > 10 | –
CCOC(=O)c1cc(-c2ccccc2)sc1NC(=O)Cc1ccccc1 | > 50 | > 10 | –
CCOC(=O)c1c(NC(=O)c2c(F)c(F)c(F)c(F)c2F)sc2c1CCCCC2 | – | – | MIC [14]: 1 µM (≈ 0.433 µg/mL)
CCN(CC)C(=O)Nc1sc(-c2ccc(F)cc2)cc1C(=O)OC | > 50 | > 10 | –
CCOC(=O)c1cc(-c2ccccc2)sc1NC(N)=O | > 50 | > 10 | –
CCOC(=O)c1cc(-c2ccccc2)sc1NC(=O)c1cccnc1 | > 50 | > 10 | –
CCOC(=O)c1cc(-c2ccccc2)sc1NC(=O)c1ccccc1 | > 50 | > 10 | –
CCOC(=O)c1cc(-c2ccccc2)sc1NC(=O)NC1CC1 | > 50 | 1.56 (≈ 0.515 µg/mL) | –
CCOC(=O)c1cc(-c2ccccc2)sc1NC(=O)NC | > 50 | > 10 | –
COc1ccc([C@@H](c2ccc(OCCN(C(C)C)C(C)C)cc2)c2cccs2)cc1 | – | – | MIC [15]: 3.12 µM (≈ 1.32 µg/mL)
CCOC(=O)c1c(NC(=O)c2c(F)c(F)c(F)c(F)c2F)sc(C(N)=O)c1C | – | – | MIC [14]: 0.5 µM (≈ 0.211 µg/mL)
CCOC(=O)c1cc(-c2ccccc2)sc1NC(=O)CBr | > 50 | 0.78 (≈ 0.287 µg/mL) | Activity [2]: Active; Activity [3]: Active
COC(=O)c1cc(-c2ccc(F)cc2)sc1NC(=O)NC(C)C | > 50 | > 10 | –
CCOC(=O)c1cc(-c2ccccc2)sc1NC(=O)N1CCCCC1 | > 50 | > 10 | –
CCOC(=O)c1cc(-c2ccccc2)sc1NC(=O)N1CCOCC1 | > 50 | > 10 | –
CCOC(=O)c1cc(-c2ccccc2)sc1NC(=O)c1ccc(F)cc1 | > 50 | > 10 | –
